Each structure is given as a SMILES string.

The target in one test is T1, Acetylcholinesterase (Mus musculus, UniProt P21836).
T1 sequence (P21836 whole entry): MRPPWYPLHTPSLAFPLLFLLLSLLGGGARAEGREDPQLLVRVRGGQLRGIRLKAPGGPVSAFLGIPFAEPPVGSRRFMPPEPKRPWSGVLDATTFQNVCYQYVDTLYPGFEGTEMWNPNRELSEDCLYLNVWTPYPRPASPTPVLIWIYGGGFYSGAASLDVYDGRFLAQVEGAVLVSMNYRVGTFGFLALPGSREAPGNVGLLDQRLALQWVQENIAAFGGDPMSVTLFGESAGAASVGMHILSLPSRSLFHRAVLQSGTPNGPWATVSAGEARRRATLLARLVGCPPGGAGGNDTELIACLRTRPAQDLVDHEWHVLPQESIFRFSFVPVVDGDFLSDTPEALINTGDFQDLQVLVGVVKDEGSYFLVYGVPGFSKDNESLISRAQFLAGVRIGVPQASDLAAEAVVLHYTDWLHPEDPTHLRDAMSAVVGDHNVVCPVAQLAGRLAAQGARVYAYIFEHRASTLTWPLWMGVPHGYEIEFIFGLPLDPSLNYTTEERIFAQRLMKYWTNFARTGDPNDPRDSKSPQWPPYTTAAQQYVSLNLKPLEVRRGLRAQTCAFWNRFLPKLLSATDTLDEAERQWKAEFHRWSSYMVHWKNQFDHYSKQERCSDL
Put plainly: Inhibition of mouse brain AChE after 1 hr by modified Ellman's colorimetric method. The gist of the method:
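Enzyme from mouse brain extract. Compounds preincubated with enzyme 1 h at 37 °C, then acetylthiocholine plus DTNB added. Absorbance read at 415 nm at 2 min intervals. Activity expressed as percent of DMSO solvent control. Seven concentrations tested. IC50 from nonlinear regression of sigmoidal dose–response, accepted only if r² ≥ 0.95. Mean of at least four independent measurements.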

A further test concerns the target Cholinesterase (Mus musculus, UniProt Q03311). Put plainly: Inhibition of mouse serum BChE after 1 hr by modified Ellman's colorimetric method. In short, it runs like this: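 Enzyme from mouse serum extract. Compounds preincubated with enzyme 1 h at 37 °C, then butyrylthiocholine plus DTNB added. Absorbance read at 415 nm at 2 min intervals. Activity expressed as percent of DMSO solvent control. Seven concentrations tested. IC50 from nonlinear regression of sigmoidal dose–response, accepted only if r² ≥ 0.95. Mean of at least four independent measurements.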

Sequence of Cholinesterase (Q03311 whole entry): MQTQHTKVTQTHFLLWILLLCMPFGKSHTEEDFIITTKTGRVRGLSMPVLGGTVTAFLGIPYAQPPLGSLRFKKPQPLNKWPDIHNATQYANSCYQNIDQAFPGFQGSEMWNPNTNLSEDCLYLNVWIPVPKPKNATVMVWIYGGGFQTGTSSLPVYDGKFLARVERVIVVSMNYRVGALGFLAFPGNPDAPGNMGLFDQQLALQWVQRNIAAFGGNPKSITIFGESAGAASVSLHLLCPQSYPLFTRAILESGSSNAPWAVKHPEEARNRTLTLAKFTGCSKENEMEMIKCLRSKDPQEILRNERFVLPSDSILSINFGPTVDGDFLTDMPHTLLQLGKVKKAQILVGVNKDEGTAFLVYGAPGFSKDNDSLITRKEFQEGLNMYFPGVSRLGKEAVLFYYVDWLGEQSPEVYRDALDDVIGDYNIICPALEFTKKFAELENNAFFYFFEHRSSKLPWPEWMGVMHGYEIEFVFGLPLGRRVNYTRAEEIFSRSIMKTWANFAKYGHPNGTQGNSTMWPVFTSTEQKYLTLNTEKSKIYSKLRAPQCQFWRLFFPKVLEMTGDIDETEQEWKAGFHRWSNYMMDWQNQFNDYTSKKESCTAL

`CN1c2ccc(OC(=O)Nc3ccc4ccccc4c3)cc2[C@]2(C)CCN(CCc3ccccc3)[C@H]12`: the IC50 came out at 44 µM against Acetylcholinesterase and 580 nM against Cholinesterase.
`CN1c2ccc(OC(=O)Nc3ccc([N+](=O)[O-])cc3)cc2[C@]2(C)CCN(CCc3ccccc3)[C@H]12`: the IC50 at Acetylcholinesterase is more than 100 µM; against Cholinesterase, 6700 nM.
With `CN1c2ccc(OC(=O)NCCc3ccccc3)cc2[C@]2(C)CCN(CCc3ccccc3)[C@H]12`, the IC50 against Acetylcholinesterase worked out at 0.45 µM; against Cholinesterase it was 16 nM.
For `CN1c2ccc(OC(=O)NCC3CCCCC3)cc2[C@]2(C)CCN(CCc3ccccc3)[C@H]12`, the IC50 against Acetylcholinesterase was found to be 2.5 µM; on Cholinesterase it was 1.8 nM.
For `COc1ccc(NC(=O)Oc2ccc3c(c2)[C@]2(C)CCN(CCc4ccccc4)[C@@H]2N3C)cc1OC` the same measures were 11 µM and 97 nM.
For `CN1c2ccc(OC(=O)Nc3ccc(Oc4ccccc4)cc3)cc2[C@]2(C)CCN(CCc3ccccc3)[C@H]12`, the IC50 on Acetylcholinesterase was more than 100 µM; against Cholinesterase it was 2000 nM.
On to `CN1c2ccc(OC(=O)Nc3ccccc3)cc2[C@]2(C)CCN(CCc3ccccc3)[C@H]12`, for which the IC50 against Acetylcholinesterase is 1.6 µM; against Cholinesterase, 340 nM.
As to `CN(C)c1ccc(NC(=O)Oc2ccc3c(c2)[C@]2(C)CCN(CCc4ccccc4)[C@@H]2N3C)cc1`, the 50% inhibitory concentration (IC50) at Acetylcholinesterase was more than 100 µM; at Cholinesterase it was 79 nM.
Take `CCCCc1ccc(NC(=O)Oc2ccc3c(c2)[C@]2(C)CCN(CCc4ccccc4)[C@@H]2N3C)cc1`: the IC50 against Acetylcholinesterase worked out at 48 µM; against Cholinesterase it was 980 nM.
Regarding `CN1c2ccc(OC(=O)NCc3ccccc3)cc2[C@]2(C)CCN(CCc3ccccc3)[C@H]12`, the values for the IC50 on Acetylcholinesterase and against Cholinesterase were 0.18 µM and 6.6 nM, respectively.
Regarding `CN1c2ccc(OC(=O)Nc3ccc(Cl)cc3)cc2[C@]2(C)CCN(CCc3ccccc3)[C@H]12`, the results for the half-maximal inhibitory concentration (IC50) against Acetylcholinesterase and against Cholinesterase were more than 100 µM and 370 nM, respectively.
For the compound `CN1c2ccc(OC(=O)NC3CCCCC3)cc2[C@]2(C)CCN(CCc3ccccc3)[C@H]12`, the values for the IC50 against Acetylcholinesterase and on Cholinesterase were 5.6 µM and 22 nM, respectively.
For the compound `CC(C)c1ccc(NC(=O)Oc2ccc3c(c2)[C@]2(C)CCN(CCc4ccccc4)[C@@H]2N3C)cc1` [PHENETHYLCYMSERINE], the IC50 on Acetylcholinesterase was more than 100 µM; against Cholinesterase, 540 nM.
Turning to `CNC(=O)Oc1ccc2c(c1)[C@]1(C)CCN(C)[C@@H]1N2C` [PHYSOSTIGMINE], the 50% inhibitory concentration (IC50) on Acetylcholinesterase amounted to 0.04 µM; on Cholinesterase it was 280 nM.
As for `CN1c2ccc(OC(=O)Nc3ccc4c(c3)OCO4)cc2[C@]2(C)CCN(CCc3ccccc3)[C@H]12`, the results for the IC50 against Acetylcholinesterase and at Cholinesterase were 1.9 µM and 100 nM, respectively.
For `CN1c2ccc(OC(=O)Nc3ccc(C(C)(C)C)cc3)cc2[C@]2(C)CCN(CCc3ccccc3)[C@H]12`, the values for the 50% inhibitory concentration (IC50) at Acetylcholinesterase and against Cholinesterase were 15 µM and 430 nM, respectively.
In the case of `CC(=O)c1ccc(NC(=O)Oc2ccc3c(c2)[C@]2(C)CCN(CCc4ccccc4)[C@@H]2N3C)cc1`, the IC50 against Acetylcholinesterase was more than 100 µM; on Cholinesterase, 5900 nM.
As to `CN1c2ccc(OC(=O)Nc3ccc(-c4ccccc4)cc3)cc2[C@]2(C)CCN(CCc3ccccc3)[C@H]12`, the IC50 against Acetylcholinesterase is more than 100 µM; on Cholinesterase it was 1100 nM.
Regarding `COc1ccc(NC(=O)Oc2ccc3c(c2)[C@]2(C)CCN(CCc4ccccc4)[C@@H]2N3C)cc1`, the figures for the IC50 against Acetylcholinesterase and on Cholinesterase were 33 µM and 83 nM, respectively.
`CCCCCCOc1ccc(NC(=O)Oc2ccc3c(c2)[C@]2(C)CCN(CCc4ccccc4)[C@@H]2N3C)cc1`: the values for the IC50 against Acetylcholinesterase and on Cholinesterase were more than 100 µM and 1400 nM, respectively.
On to `CNC(=O)Oc1ccc2c(c1)[C@]1(C)CCN(CCc3ccccc3)[C@@H]1N2C`, for which the figures for the IC50 at Acetylcholinesterase and at Cholinesterase were 0.17 µM and 10 nM, respectively.
Turning to `CCCCCCNC(=O)Oc1ccc2c(c1)[C@]1(C)CCN(CCc3ccccc3)[C@@H]1N2C`, the IC50 on Acetylcholinesterase was 0.97 µM; at Cholinesterase, 14 nM.

Source of the values: ChEMBL document CHEMBL1154942, “Design, synthesis and evaluation of carbamate-modified (-)-N(1)-phenethylnorphysostigmine derivatives as selective butyrylcholinesterase inhibitors” (Bioorg Med Chem Lett, 2010).
